# Test results reported in PubChem BioAssay AID743247 (Broad Institute, 2014).
# Several values for one entry are separate records, joined by “and”; a condition that tells them apart may be missing. Equal entries are not always repeated. The campaign covered roughly 350,000 compounds. About 300 (0.086%) were called active. The full list was thinned out, with actives kept by preference. Unmarked numbers belong to inactive results.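 The calls were made as follows: active = mean inhibition across replicates of 30% or more, regardless of how many single replicates reach that level; inconclusive = mean under 30% yet at least half of replicates reach 30%; inactive = the rest.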
# Experiment: inhibitors of fibronectin matrix deposition, primary screen, AH1F cells, Alexa488-fibronectin fluorescence, plate reader (AID 743247);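 also: positive control wells lacked labelled fibronectin entirely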
# Settings: AH1F fibroblasts, overnight, at 12.6 µM, stronger effect = higher value
# How it was run: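 Assay system: AH1F fibroblasts assembling fluorescent fibronectin matrix; Amount: 10000 AH1F cells per well; Buffer or medium: DMEM, 2% serum; Probe or stimulus: Alexa488-fibronectin, 24 nM final in well; Doses: single compound dose, delivered by pin transfer; Incubation: 1 h adhesion, overnight exposure; Measured by: fluorescence 485/525 nm; Read-out: fibronectin deposition inhibition.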
row,Compound,inhibition
1,C[C@H]1CN([C@@H](C)CO)C(=O)c2cccc(NC(=O)CCCCCC(=O)Nc3ccccc3N)c2O[C@@H]1CN(C)C(=O)NC1CCCCC1,17%
2,O=C(Nc1nc(-c2ccncc2)cs1)C1COc2ccccc2O1 (centres undefined),30.8% (active)
3,O=C(NC1=CC(=O)c2ccccc2C1=O)c1ccccc1,62.2% (active)
4,CCC(=O)N(C)C[C@H]1Oc2ncc(-c3ccc(C)cc3)cc2C(=O)N([C@@H](C)CO)C[C@@H]1C,-13%
5,O=C(Nc1cc(S(=O)(=O)N2CCCCC2)ccc1Cl)C1COc2ccccc2O1 (centres undefined),1.13%
6,CNC[C@H]1Oc2ccc(NC(=O)Nc3ccc(F)cc3)cc2C(=O)N([C@@H](C)CO)C[C@@H]1C,-0.84%
7,CCc1nc2c(OCCOc3ccccc3)cccn2c1N(C)C(=O)c1ccc(OC)cc1,5.55%
8,CO[C@H]1CN(C)C(=O)c2ccc(NC(=O)C3CCC3)cc2OC[C@H](C)NC[C@@H]1C,4.29%
9,C[C@@H]1CC=CC[C@@H](c2ccccc2)NC(=O)[C@H](C)N(C)C(=O)c2ccccc2O1 (mixture of isomers),-2.82%
10,O=C1N[C@H](c2ccccc2)COCc2cn(nn2)CC[C@@H]1Cc1ccc(Cl)cc1,-8.81%
11,C[C@@H]1CN([C@H](C)CO)S(=O)(=O)c2ccc(C#CC3CC3)cc2O[C@H]1CN(C)C(=O)C1CCCCC1,-1.06%
12,O=C(Nc1cc(F)ccc1F)N[C@H]1CC[C@H](CCn2cc(C3CCCC3)nn2)O[C@@H]1CO,-1.92%
13,C[C@@H]1CC=CC[C@H](c2ccc(F)cc2)NC(=O)[C@@H](Cc2ccccc2)N(C)C(=O)c2ccccc2O1 (mixture of isomers),7.06%
14,C/C=C/c1ccc(C2[C@H]3CNC[C@@H]2N3CC2CCOCC2)cc1 (some centres undefined),3.6%
15,COc1cccc(C#Cc2ccc3c(c2)[C@@H]2[C@@H](CCN2S(=O)(=O)c2ccc(C)cc2)[C@@H](CO)N3)c1,2.44%
16,O=C(O)C[C@H]1C=C[C@@H](NC(=O)Nc2cc(F)ccc2F)[C@@H](CO)O1,-9.56%
17,C[C@H]1CCCCO[C@@H](CN(C)C(=O)Nc2ccccc2)[C@@H](C)CN([C@@H](C)CO)C(=O)c2cc(NC(=O)CCC(F)(F)F)ccc2O1,-5.23%
18,CN(C)C(=O)c1ccc(-c2ccc(C3[C@@H]4CN(S(=O)(=O)c5cccc(Cl)c5)C[C@H]3N4)cc2)cc1 (some centres undefined),-2.13%
19,C[C@@H]1COCc2cn(nn2)CC[C@H](C)C(=O)N1,-2.55%
20,CNC(=O)C[C@@H]1CC[C@@H]2[C@H](COc3ccc(NC(=O)c4cccs4)cc3C(=O)N2C)O1,-9.79%
21,CC(=O)N(C)C[C@H]1Oc2ncc(C#Cc3ccc(F)cc3)cc2C(=O)N([C@H](C)CO)C[C@@H]1C,11.6%
22,CC(C)C#Cc1ccc2c(c1)O[C@@H](CN(C)C(=O)C1CCC1)[C@@H](C)CN([C@@H](C)CO)S2(=O)=O,-2.23%
23,C[C@@H]1CN([C@@H](C)CO)C(=O)Cc2cc(NC(=O)Nc3ccc4c(c3)OCO4)ccc2O[C@H]1CN(C)S(=O)(=O)c1ccccc1,0.36%
24,CCOC(=O)C1CCCN(Cc2nc(N)nc(Nc3ccc(C)cc3)n2)C1 (centres undefined),-4.21%
25,CO[C@@H]1CN(C)C(=O)c2cc(NC(=O)C3CC3)ccc2OC[C@@H](C)N(C(=O)NC(C)C)C[C@@H]1C,-0.851%
26,Cc1ccc(-n2ncc3c(=O)[nH]cnc32)c(C)c1,-2.15%
27,O=C(C[C@H]1CC[C@@H]2[C@H](COC[C@@H](O)CN2CC2CC2)O1)NCC1CC1,-7.99%

row,Compound,inhibition
1,COc1ccc2c3c(n(C)c2c1)[C@@H](CO)N(Cc1ccncc1)CC31CN(C(=O)Nc2cccc(F)c2)C1,-9.67%
2,C[C@@H]1CCCCO[C@H](CN(C)C(=O)CCCN(C)C)[C@@H](C)CN([C@@H](C)CO)C(=O)c2cc(NC(=O)c3ccncc3)ccc2O1,-3.34%
3,COc1ccccc1C#Cc1ccc([C@H]2[C@@H](C#N)N(C(=O)C3CCCCC3)[C@@H]2CO)cc1,-2.57%
4,C[C@H](CO)N1C[C@H](C)[C@@H](CN(C)Cc2ccncc2)Oc2cc(Br)ccc2S1(=O)=O,-7.26%
5,CC(=O)c1ccc(Nc2nc(C(N)c3ccccc3Cl)cs2)cc1 (centres undefined),-5.17%
6,O=C(OCc1ccc(-c2ccccc2)cc1)c1cccc(O)c1,7.52%
7,COCC(=O)N(C)C[C@H]1[C@@H](c2ccccc2)[C@H](CO)N1C(=O)Cc1ccncc1,-3.58%
8,CNC[C@@H]1Oc2ccc(NC(C)=O)cc2CC(=O)N(C)C[C@@H]1C,-0.299%
9,C[C@@H]1CC(=O)N[C@H](c2ccccc2)C/C=C\C[C@H](c2ccccc2)NC1=O,-9.6%
10,O=C1CCCCn2nncc2COC[C@@H](Cc2ccccc2)N1,5.42%
11,CN(C)CC(=O)N1CC2(C1)[C@H](c1ccccc1)[C@H](CO)N2C(=O)C1CC1,-3.48%
12,CC(C)NC(=O)N(C)C[C@H]1Oc2ccc(N)cc2C(=O)N(C)C[C@@H]1C,0.428%
13,CCC(=O)N(C)C[C@H]1Oc2ncc(-c3ccc(C#N)cc3)cc2C(=O)N([C@@H](C)CO)C[C@H]1C,-1.88%
14,C[C@@H]1C(=O)N[C@H](c2ccc3c(c2)OCO3)CC=CC[C@H](C)Oc2ccccc2C(=O)N1C (mixture of isomers),-8.64%
15,CO[C@@H]1CN(C)C(=O)c2cc(NC(=O)C3CC3)ccc2OC[C@H](C)N(C(=O)CN(C)C)C[C@H]1C,-1.48%
16,O=C(Cc1ccncc1)N1CC[C@@H]2[C@@H](CO)Nc3ccc(C4=CCCCC4)cc3[C@@H]21,-5.08%
17,CNC[C@H]1Oc2ccc(NC(=O)NC(C)C)cc2C(=O)N(C)C[C@@H]1C,-10.1%
18,Cc1noc(C)c1S(=O)(=O)N(C)C[C@H]1Oc2ccc(N(C)C)cc2C(=O)N([C@H](C)CO)C[C@@H]1C,-9.54%
19,Cc1ccccc1S(=O)(=O)N[C@@H]1CC[C@@H](CCNS(=O)(=O)c2cccc(F)c2)O[C@H]1CO,-1.75%
20,O=C(C1CCC1)N1CC2(C1)[C@H](c1ccccc1)[C@H](CO)N2Cc1nccs1,4.67%
21,Cc1ccc(Nc2nc(N)nc(CSc3nnc(C)s3)n2)cc1,-6.84%
22,COC(=O)c1nc(NC(=O)c2ccccc2)n[nH]1,5.02%
23,COc1ccc(-c2ccc3c(c2)O[C@@H](CN(C)CC2CCOCC2)[C@@H](C)CN([C@@H](C)CO)S3(=O)=O)cc1,5.61%
24,CCS(=O)(=O)Nc1ccc2c(c1)C(=O)N(C)[C@@H]1CC[C@@H](CC(=O)NC)O[C@H]1CO2,6.61%
25,O=C(COC(=O)c1ccccc1)Nc1ccccc1Sc1ccccc1,-7.06%
26,C[C@@H](NC(=O)C[C@@H]1C[C@H]2c3cc(NC(=O)C4CCC4)ccc3O[C@H]2[C@@H](CO)O1)c1ccccc1,17.4%
27,CCCNC(=O)N1[C@@H]2CNC[C@H]1C2c1ccc(-c2cccc(C)c2)cc1 (some centres undefined),-3.69% and -7.75%
